Assay outcomes (PubChem BioAssay)
In the library only some 2.8% were active in any assay of this set; here they are far more common.
Arbovirus inh: antivirals against arbovirus infection | arbovirus infection cell-based antiviral screen | inhibition, % at 10 µM | 200,000 compounds, 0.37% hits | AID 1251; in the data active = inhibition above about 30%
Mcl1-Noxa inh: Mcl-1/Noxa interaction inhibition; Q07820; TR-FRET Mcl-1/Noxa peptide binding, 2 h; inhibition, % at 21.7 µM; 220,000 compounds, 1.5% hits; AID 1022;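 active = compounds that cut the protein-peptide binding signal by more than 50% relative to plate controls in a single-dose test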;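 also: His-tagged Mcl-1 with rhodamine Noxa BH3 peptide and terbium anti-His antibody; 0% = Mcl-1 plus Noxa peptide wells and 100% = peptide-only wells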
Target sequence (Q07820 whole entry, looked up): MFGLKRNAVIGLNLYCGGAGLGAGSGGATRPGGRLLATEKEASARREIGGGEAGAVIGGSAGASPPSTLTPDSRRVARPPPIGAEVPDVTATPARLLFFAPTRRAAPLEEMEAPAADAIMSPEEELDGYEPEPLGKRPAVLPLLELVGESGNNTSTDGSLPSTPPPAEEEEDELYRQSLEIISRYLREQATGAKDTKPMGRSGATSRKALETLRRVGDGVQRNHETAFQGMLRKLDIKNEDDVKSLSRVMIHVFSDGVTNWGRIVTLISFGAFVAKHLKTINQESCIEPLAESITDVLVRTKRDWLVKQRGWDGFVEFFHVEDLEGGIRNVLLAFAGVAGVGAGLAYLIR
Mcl1 Bid PPI: Mcl-1/Bid interaction inhibition. Q07820. TR-FRET Mcl-1/Bid-Dy647 peptide binding, 1536-well. inhibition, % at 21.7 µM. 220,000 compounds, 0.97% hits. AID 1021;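 active = compounds that cut the binding signal by more than half at the single screening dose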;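 also: His-tagged Mcl-1 with europium anti-His antibody binding Bid BH3 peptide; 0% = Mcl-1 plus peptide wells and 100% = peptide-only wells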
Bim-Mcl-1: disrupts Bim peptide binding to human Mcl-1. 190,000 compounds, 0.1% hits. inhibition, % at 10 µM. Q07820. AID 1009. Bead-based flow cytometry, Bim peptide-Mcl-1 binding; in the data active = inhibition above about 40%;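 also: 0% = no compound tracer wells and 100% = peptide blocker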
m-calpain inh: blocks pig calpain II enzyme activity | purified calpain II, fluorogenic peptide substrate, 30 min | inhibition, % at 16 µM | 220,000 compounds, 0.37% hits;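 active = inhibition above about 50%, limit read from the data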
Calb biofilm kill: mixture kills Candida albicans biofilm cells | C. albicans biofilm persisters + clotrimazole, fluorescence viability; primary screen in compound mixtures of four per well | 120,000 compounds, 0.02% hits | AID 1242 | inhibition, % at 7.6 µM;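 active = inhibition above 30.3% in the primary screen of four-compound pools, then above 30% when the compound was retested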;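 also: compounds exposed to preformed 24 h biofilms for 48 h; 0% = untreated biofilm control and 100% = clotrimazole plus chlorhexidine kill blank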
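Assay system: C. albicans biofilms / Medium: RPMI/MOPS medium, pH 7.0 / Schedule: biofilm formation 24 h, compound exposure 48 h, 37 °C / Measured by: Alamar Blue fluorescence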
The depositor's hits bear a star; · = no result given.

SMILES	Arbovirus inh	Mcl1-Noxa inh	Mcl1 Bid PPI	Bim-Mcl-1	m-calpain inh	Calb biofilm kill
CCN(CC)C(=O)COC(=O)c1cc(-c2ccc(OC)cc2)nc2ccccc12	15	-8	97*	-4	-32	·
O=C(CSc1ccc2ccccc2n1)Nc1nsc(-c2ccc(Cl)cc2)n1	0	19	61*	-270	-37	21
COc1ccc(C2=CC(=O)C=CC2=O)cc1	·	87*	15	·	-32	18
O=C(C1CCCCN1S(=O)(=O)c1ccccc1[N+](=O)[O-])N1CCCCC1 (stereo not drawn)	4	-1	7	2	24	16
COc1ccc(CCNCC(O)c2ccccc2)cc1 (stereo not drawn)	31*	31	25	-2	-10	12
COc1cccc2c3c(c(=O)[nH]c12)CCC(C)(C)O3	-2	1	-3	1	-20	·
COc1ccc(Cl)cc1NC(=O)/C=C\C(=O)O	0	14	-11	0	-18	·
CCOC(=O)/C=C/C(=O)Nc1cccc([N+](=O)[O-])c1	5	66*	-8	0	-5	11
COC(=O)/C(=C/c1cn(C)c2ccccc12)[N+](=O)[O-]	-1	22	-10	-2	15	·
O=C(O)CC(Cc1ccc(Cl)cc1)C(=O)NCc1ccccc1 (stereo not drawn)	-2	5	5	-2	23	13
CCNc1nc(NCC)nc(N/N=C/c2ccc(O)c(O)c2)n1	-6	54*	-45	2	-15	13
CCOC(=O)c1cc(C#N)c(SCC(=O)OC)[nH]c1=O	·	21	72*	·	-33	17
Cc1ccc(C)c(S(=O)(=O)Nc2ccc(O)c(Sc3ncn[nH]3)c2)c1	·	8	-45	·	-2	8
COc1cc(CC(=O)N(c2ccccc2)c2nc(C)cs2)cc(OC)c1OC	0	11	-18	-1	11	11
CC(C)C[C@H](NC(=O)c1nc[nH]c1C(=O)NCCCCCNC(=O)OC(C)(C)C)C(=O)OC(C)(C)C	-18	-40	0	-3	51*	17
Cn1c(SCC(=O)Nc2ccc3nc(SCC(=O)N4CCCC4)sc3c2)nnc1-c1ccc(N)cc1	3	100*	24	0	-153	·
O=C(Nc1ccc2nc(-c3ccco3)c(-c3ccco3)nc2c1)N1CCCCCC1	-9	105*	59*	16	-190	·
COC(=O)c1ccccc1NC(=O)c1cc(C2CC2)on1	8	17	-15	0	-25	·
CCN(CC)CCNC(=O)c1cccc(NC(=O)C(=O)c2cc(Br)ccc2NC(C)=O)c1	23	-6	-24	3	-16	1
COc1ccc(NC(=S)N2CCN(CCN3C(=O)c4cccc5cccc(c45)C3=O)CC2)cc1	-4	15	6	-2	51*	-4
O=C(/C=C/c1ccc(Br)cc1)N1CCN(c2cccc(C(F)(F)F)c2)CC1	-17	-4	61*	-2	35	19
CCN(CC)C(=O)CSc1nc2ccc(NC(=O)CSc3nccn3C)cc2s1	2	56*	4	14	-38	·
CCN(CC)c1ccc(/C=N/NC(=S)NC)c(O)c1	-21	-10	-19	-5	-46	16
CCc1ccc(CCC(=O)Nc2ccccc2C(=O)O)o1	38*	24	-18	-1	-12	·
Cc1ccc[n+](-c2nc3ccccc3nc2C(=C=[N-])C#N)c1	-4	-1	-47	0	-312	8
SMILES	Arbovirus inh	Mcl1-Noxa inh	Mcl1 Bid PPI	Bim-Mcl-1	m-calpain inh	Calb biofilm kill
CCOc1cc(/C=C2\SC(=O)N=C2N)ccc1O	-10	52*	-49	8	2	6
Cc1ccc(OCc2ccc(C(=O)Nc3nc4ccccc4n3Cc3ccccc3)o2)c([N+](=O)[O-])c1	-45	28	68*	-2	-87	·
COC(=O)Cc1nc(Nc2ccccc2)sc1C	·	3	-30	·	-13	0
N#Cc1cc2c(nc1SCc1ccc(Cl)nc1)CCCCC2	·	-13	0	·	26	15
COc1cccc(-n2c(SCc3cc(=O)oc4cc(O)c(O)cc34)nc3ccccc3c2=O)c1	8	100*	-64	-1	-37	4
O=C(O)c1ccccc1-c1ccc(/C=c2\sc3nc4cc(Br)cnc4n3c2=O)o1	3	91*	78*	-2	-83	·
O=C(Cn1c(=O)n(-c2ccccc2)c(=O)n1CC(=O)N1CCCCC1)N1CCCCC1	4	13	-21	4	50*	·
COc1ccc(CCNC(N)=S)cc1OC	2	0	-17	-5	2	14
CC(NCc1ccc(S(N)(=O)=O)cc1)C(=O)N1c2ccccc2CC1C (stereo not drawn)	·	-3	9	·	-3	17
Cc1cccc(NC(=O)CN2C(=O)S/C(=C\c3ccc(-c4cccc(C(=O)O)c4C)o3)C2=O)c1	-9	14	-18	0	-53	16
Cc1ccc(C(=O)OC/C(O)=C(\C#N)c2nc3ccccc3[nH]2)cc1S(=O)(=O)N1CCOCC1	-5	-18	-28	-2	-79	6
CCc1ccc([C@@H]2C[C@H]3CN(Cc4ccccc4OC)C(=O)[C@]34CCCN24)cc1	-9	9	-15	0	18	-5
N#CC1=C(N)NC(SCc2ccc(F)cc2)=C(C#N)C12CCCCC2	-23	10	-15	0	66*	·
COc1ccc(/C(=C/Nc2cccc(Br)c2)C(C)=O)cc1OC	1	17	-18	-3	47	36
O=C(/C(=N/N=C/c1ccc(O)c(O)c1O)c1ccccc1)c1ccccc1	-24	52*	-19	-1	10	20
COC(=O)C1(C(C[N+](=O)[O-])c2ccc(C)cc2)C(=O)NCC1c1ccco1 (stereo not drawn)	·	-5	-46	·	-9	21
COc1ccc(OCCNC(=O)c2ccccc2OCC(=O)Nc2ccc(NC(C)=O)cc2)cc1	1	16	-25	-1	-13	18
CC1CCCCN1Cc1cnc(Cl)s1 (stereo not drawn)	9	9	-28	-2	59*	·
c1ccc(Nc2ccccn2)cc1	0	13	7	0	13	·
CCCCCCCCCCCCS(=O)(=O)CCC(=O)O	·	11	5	·	-10	27
Cc1ccc2cc(/C=N/NC(=O)CN3CCOCC3)c(Cl)nc2c1	-4	6	74*	0	25	·
O=C(O)COc1ccccc1/C=N/Nc1ccc(S(=O)(=O)Nc2ccc(Cl)cc2)cc1[N+](=O)[O-]	6	73*	23	0	-53	14
S=C(NCc1ccco1)Nc1cc(-c2ccccc2)[nH]n1	4	13	-72	3	4	13
COc1ccc(N(CC(=O)NCc2ccccc2C)S(=O)(=O)c2ccccc2[N+](=O)[O-])c(OC)c1	-7	10	-8	-3	-31	6
